ChEMBL document CHEMBL1128251, “Antimalarial activity of new dihydroartemisinin derivatives. 6. alpha-Alkylbenzylic ethers” (J Med Chem, 1995)
Converted amounts (≈) assume the structure as drawn.

Experiments:
[1] = tested on: Plasmodium falciparum; assay: In vitro antimalarial activity against Plasmodium falciparum W2 Indochina; assay type: functional, organism-based
Method in brief: (§1)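 Clones D-6 and W-2 tested in parallel. Compounds dissolved in DMSO, diluted 400-fold in RPMI 1640 with 25 mM Hepes, 32 mM NaHCO3 and 10% human plasma, then serially diluted 2-fold over 11 concentrations. Parasites preexposed 48 h at 37 °C under 5% O2/5% CO2/90% N2, then [3H]hypoxanthine added for 18 h; DNA harvested, uptake counted by scintillation. IC50 from logistic dose-response model; arithmetic mean of ≥3 runs.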

[2] = tested on: Plasmodium falciparum; assay: In vitro antimalarial activity against Plasmodium falciparum D6 (Sierra Leone I); assay type: functional, organism-based; method in brief: as §1

In the case of `CCOC(=O)C[C@@H](O[C@H]1O[C@@H]2O[C@@]3(C)CC[C@H]4[C@H](C)CCC([C@H]1C)[C@@]24OO3)c1ccccc1` (some centres undefined), the IC50 [1] is reported as 0.213 ng/mL (≈ 0.463 nM) and the IC50 [2] is reported as 0.496 ng/mL (≈ 1.08 nM).

For `CCC[C@H](Cc1ccccc1)O[C@H]1O[C@@H]2O[C@@]3(C)CC[C@H]4[C@H](C)CCC([C@H]1C)[C@@]24OO3` (some centres undefined), the IC50 [1] was 1.92 ng/mL (≈ 4.45 nM) and the IC50 [2] was 3.05 ng/mL (≈ 7.08 nM).

`CCC[C@@H](Cc1ccccc1)O[C@H]1O[C@@H]2O[C@@]3(C)CC[C@H]4[C@H](C)CCC([C@H]1C)[C@@]24OO3` (some centres undefined) was tested, and the IC50 [1] was 0.697 ng/mL (≈ 1.62 nM) and the IC50 [2] was 0.972 ng/mL (≈ 2.26 nM).

With `COC(=O)c1ccc([C@H](C)O[C@H]2O[C@@H]3O[C@@]4(C)CC[C@H]5[C@H](C)CCC([C@H]2C)[C@@]35OO4)cc1` (some centres undefined) the IC50 [1] was 0.335 ng/mL (≈ 0.751 nM) and the IC50 [2] was 0.692 ng/mL (≈ 1.55 nM).

`CCOC(=O)C[C@H](O[C@H]1O[C@@H]2O[C@@]3(C)CC[C@H]4[C@H](C)CCC([C@H]1C)[C@@]24OO3)c1ccc([N+](=O)[O-])cc1` (some centres undefined) showed an IC50 [1] of 0.0487 ng/mL (≈ 0.0963 nM) and an IC50 [2] of 0.246 ng/mL (≈ 0.487 nM).

For `C[C@@H]1CCC2[C@@H](C)[C@@H](O[C@H](C)c3ccc(C(=O)O)cc3)O[C@@H]3O[C@@]4(C)CC[C@@H]1[C@@]23OO4` (some centres undefined), the IC50 [1] was 2.54 ng/mL (≈ 5.86 nM) and the IC50 [2] was 5.77 ng/mL (≈ 13.3 nM).

`C[C@@H]1CCC2[C@@H](C)[C@@H](O[C@H](C)c3ccc(C(F)(F)F)cc3)O[C@@H]3O[C@@]4(C)CC[C@@H]1[C@@]23OO4` (some centres undefined) gave an IC50 [1] of 1.15 ng/mL (≈ 2.51 nM) and an IC50 [2] of 1.46 ng/mL (≈ 3.19 nM).

`COC(=O)c1ccc([C@@H](C)O[C@H]2O[C@@H]3O[C@@]4(C)CC[C@H]5[C@H](C)CCC([C@H]2C)[C@@]35OO4)cc1` (some centres undefined) was tested, and the IC50 [1] was 0.337 ng/mL (≈ 0.754 nM) and the IC50 [2] was 0.921 ng/mL (≈ 2.06 nM).

For `C[C@@H]1CCC2[C@@H](C)[C@@H](O[C@H](CC(=O)O)c3ccc([N+](=O)[O-])cc3)O[C@@H]3O[C@@]4(C)CC[C@@H]1[C@@]23OO4` (some centres undefined), the IC50 [1] was 1.35 ng/mL (≈ 2.82 nM) and the IC50 [2] was 2.87 ng/mL (≈ 6.01 nM).

`CCOC(=O)C[C@@H](O[C@H]1O[C@@H]2O[C@@]3(C)CC[C@H]4[C@H](C)CCC([C@H]1C)[C@@]24OO3)c1ccc([N+](=O)[O-])cc1` (some centres undefined) gave an IC50 [1] of 0.23 ng/mL (≈ 0.454 nM) and an IC50 [2] of 0.563 ng/mL (≈ 1.11 nM).

`C[C@H](O[C@H]1O[C@@H]2O[C@@]3(C)CC[C@H]4[C@H](C)CCC([C@H]1C)[C@@]24OO3)c1ccc(C(=O)O)cc1` (some centres undefined) gave an IC50 [1] of 1.23 ng/mL (≈ 2.85 nM) and an IC50 [2] of 2.94 ng/mL (≈ 6.79 nM).

`CCOC(=O)[C@H](O[C@H]1O[C@@H]2O[C@@]3(C)CC[C@H]4[C@H](C)CCC([C@H]1C)[C@@]24OO3)c1ccccc1` (some centres undefined) gave an IC50 [1] of 0.0938 ng/mL (≈ 0.21 nM) and an IC50 [2] of 0.287 ng/mL (≈ 0.643 nM).

`CCOC(=O)[C@@H](O[C@H]1O[C@@H]2O[C@@]3(C)CC[C@H]4[C@H](C)CCC([C@H]1C)[C@@]24OO3)c1ccccc1` (some centres undefined) was tested, and the IC50 [1] was 0.227 ng/mL (≈ 0.507 nM) and the IC50 [2] was 0.509 ng/mL (≈ 1.14 nM).

Work on `CCOC(=O)C[C@H](O[C@H]1O[C@@H]2O[C@@]3(C)CC[C@H]4[C@H](C)CCC([C@H]1C)[C@@]24OO3)c1ccccc1` (some centres undefined) yielded an IC50 [1] of 0.144 ng/mL (≈ 0.312 nM) and an IC50 [2] of 0.459 ng/mL (≈ 0.997 nM).

Compound `C[C@@H]1[C@H](OCc2ccc(C(=O)O)cc2)O[C@@H]2O[C@@]3(C)CC[C@@H]4[C@@H](C)CC[C@@H]1[C@]24OO3` [ARTELINIC ACID] has an IC50 [1] of 2.08 ng/mL (≈ 4.97 nM) and an IC50 [2] of 4.87 ng/mL (≈ 11.6 nM).

In the case of `CO[C@H]1O[C@@H]2O[C@@]3(C)CC[C@H]4[C@H](C)CC[C@@H]([C@H]1C)[C@@]24OO3` [ARTEMETHER], the IC50 [1] is reported as 0.301 ng/mL (≈ 1.01 nM) and the IC50 [2] is reported as 0.869 ng/mL (≈ 2.91 nM).

For `C[C@@H]1CC[C@H]2[C@@H](C)C(=O)O[C@@H]3O[C@@]4(C)CC[C@@H]1[C@]32OO4` [ARTEMISININ], the IC50 [1] was 1.01 ng/mL (≈ 3.6 nM) and the IC50 [2] was 2.3 ng/mL (≈ 8.15 nM).
